# High-throughput results: PubChem, The Scripps Research Institute Molecular Screening Center
# The list is not random: actives were taken first. Their share in the collection is about 1.6%.
# procasp7 counter – activates human procaspase-7, counter-screen for procaspase-3 activators; AID 463210; activation, % at 8.5 µM; P55210; recombinant procaspase-7, Ac-DEVD-pNA absorbance 405 nm; D23A/D198A/D206A triple mutant, cannot self-cleave; scale: DMSO 0, 5 µM enzyme 100; 0.093% of 330,000 active;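 active = percent activation above the screen-wide mean plus 3 SD, cut at about 25% in these data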
#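 Assay system: Uncleavable procaspase-7 mutant enzyme | Input: 2 µM procaspase-7 mutant as dispensed | Timing: 1 h compound preincubation, 2 h substrate cleavage, 25 °C | Repeats: One well per compound | Control set: DMSO wells as 0%, DMSO with 5 µM added PC-7 as 100% | Technique: Epi-absorbance of released pNA at 405 nm, two timepoints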
# proCasp3 act – activates human procaspase-3; 0.11% of 330,000 active; P42574; recombinant procaspase-3 D3A, Ac-DEVD-pNA absorbance 405 nm; activation, % at 8.5 µM;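 active = activation above the mean of all tested compounds plus 3 SD, cut at about 21% in these data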;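 note: 0% = DMSO alone and 100% = DMSO wells spiked with extra 5 µM PC-3 D3A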
#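 Compound: 8.5 µM single point, 0.8% DMSO / Material: Autoprocessing-dead procaspase-3 D3A mutant enzyme / Timing: 1 h preincubation plus 2 h reaction at 25 °C / Medium: Zinc-free HEPES/NaCl buffer with 0.01% Triton X-100 at pH 7.4 / Technique: 405 nm absorbance of p-nitroaniline, reads at 0 and 120 min / Repeats: one well per compound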
# PLC-gamma1 inh – blocks human PLC-gamma1 enzyme activity | purified PLC-gamma1, fluorogenic substrate, fluorescence | inhibition, % at 12.2 µM | 0.84% of 370,000 active; in the data active = inhibition above about 9.5%
# sPLA2-III inh – Inhibits HGIII-sPLA2 liposome hydrolysis, primary screen. Q9NZ20. QFRET BODIPY PC-A2 liposome hydrolysis, fluorescence. inhibition, % at 12.2 µM. 0.56% of 370,000 active. AID 743126;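 active = inhibition above mean plus 3 SD of compounds lying within the high and low control bounds, cut at about 19% in these data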;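 note: 0% = median of test compound wells and 100% = no enzyme DMSO wells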
# Target sequence (Q9NZ20 whole entry, looked up): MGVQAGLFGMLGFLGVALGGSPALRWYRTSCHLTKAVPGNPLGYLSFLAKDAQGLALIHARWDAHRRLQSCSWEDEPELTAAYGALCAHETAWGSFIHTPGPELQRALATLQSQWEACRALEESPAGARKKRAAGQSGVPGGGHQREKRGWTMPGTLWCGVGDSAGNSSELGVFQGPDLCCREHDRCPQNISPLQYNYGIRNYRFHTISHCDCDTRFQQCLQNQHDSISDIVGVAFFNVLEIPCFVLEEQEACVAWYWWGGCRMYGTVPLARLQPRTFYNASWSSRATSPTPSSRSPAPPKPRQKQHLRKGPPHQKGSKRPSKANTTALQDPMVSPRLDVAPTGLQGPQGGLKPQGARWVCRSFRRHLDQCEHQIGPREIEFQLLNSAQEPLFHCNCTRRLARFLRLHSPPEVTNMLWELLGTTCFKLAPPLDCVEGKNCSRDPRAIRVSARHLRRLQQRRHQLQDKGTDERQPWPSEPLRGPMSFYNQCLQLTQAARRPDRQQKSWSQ
# PLCb3 inh – blocks human PLC-beta3 enzyme activity | Purified PLC-beta3, fluorogenic substrate, fluorescence | inhibition, % at 12.2 µM | 0.18% of 370,000 active | AID 720704;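 note: 0% = median of compound wells on plate and 100% = full blocker control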
# PLCgamma1 ctr – counter-screen for PLC-beta3 inhibitors: inhibitors of human PLC-gamma1; shares compounds with PLC-gamma1 inh; purified PLC-gamma1, fluorogenic substrate, fluorescence; inhibition, % at 12.3 µM; 3.1% of 3,300 active; AID 743258; in the data active = inhibition above about 9.5%
# PLCbeta3 conf – confirmation of human PLC-beta3 inhibitors. shares compounds with PLC-gamma1 inh. purified PLC-beta3, fluorogenic substrate fluorescence. inhibition, % at 12.3 µM. 1% of 3,300 active. AID 743261
# Active calls of the source: *; . = no result given. Cut-off read from the data, not from the text of the source, unless noted: active = inhibition above about 11%; inactive = the rest.
SMILES,procasp7 counter,proCasp3 act,PLC-gamma1 inh,sPLA2-III inh,PLCb3 inh,PLCgamma1 ctr,PLCbeta3 conf
Cc1cc(C)c2c(c1)/C(=N/NS(=O)(=O)c1ccccc1)CCC2,10.6,7.2,0.0,10.1,10.8*,2.8,-0.7
Cc1ccc(S(=O)(=O)CCC(=O)Nc2nc(-c3ccncc3)cs2)cc1,3.1,-3.7,12.7*,1.6,-5.8,3.3,-6.5
Cc1ccc(C(=O)Cn2c(C(=O)OCCO)cc3ccccc32)cc1,.,.,10.7*,-21.5,-2.0,-8.9,-6.2
O=C(Nc1cccc(NC(=O)C2CCCO2)c1)C1CCCO1 (stereo unspecified),4.4,3.5,-3.2,0.8,-7.3,.,.
Nc1ccn([C@@H]2O[C@H](C(=O)NCC(F)(F)F)[C@@H](O)[C@H]2O)c(=O)n1,.,.,-0.2,4.2,2.2,.,.
Cc1ccc(C)c(C(=O)CN2C(=O)NC3(CCCCCC3)C2=O)c1,.,.,-3.6,1.7,1.9,.,.
Cc1cccc(Nc2nnc(SCC(=O)Nc3ccc(C(=O)O)cc3)s2)c1,3.8,-4.8,9.8*,-21.4,0.2,-4.4,-4.0
CCOC(=O)N1CCN(C(=O)/C(=C\c2cccs2)NC(=O)c2cccs2)CC1,5.7,-3.4,10.3*,6.0,1.1,5.7,8.2
CCOc1ccc2[nH]c3c(NCCOC)ncnc3c2c1,10.7,1.3,-290.9,-4.0,-394.2,.,.
O=C(Cc1cccs1)N1CCC(c2nc3c(nnn3Cc3ccccc3)c(=O)[nH]2)CC1,-3.9,0.5,10.0*,-14.3,12.5*,6.9,12.1*
CCNc1nc(NC(C)C)nc(OCCOC(=O)Nc2ccccc2)n1,6.9,-7.3,-9.0,-4.5,-13.1,.,.
OC(c1ccc(F)c(F)c1)c1nc(-c2ccc3c(c2)OCO3)cs1 (stereo unspecified),.,.,0.3,-14.4,0.3,.,.
COC(=O)[C@]12CCCCC=C1N(Cc1ccc3c(c1)OCO3)C(=O)[C@H](CC(=O)NCCC(C)C)C2,.,.,4.8,-4.0,6.7,.,.
CCOc1ccccc1C(=O)NCC(=O)NCCc1ccc(S(N)(=O)=O)cc1,-12.6,-10.9,10.0*,9.8,1.9,-5.7,-0.9
O=C(NCC1CCN(Cc2ccc(Cl)cc2)CC1)C1CCCN(c2ncnc3c2nc2n3CCCCC2)C1 (stereo unspecified),11.5,10.9,10.8*,-30.4,-7.4,-3.1,-1.5
COc1ccc(NC(=S)NCCN2CCC(C)CC2)cc1Cl,-12.1,-16.0,1.5,12.6,-8.5,.,.
COc1cc(N)c(Cl)cc1C(=O)NC1CCN(CCCOc2ccc(F)cc2)CC1OC (stereo unspecified),.,.,11.2*,-10.1,4.5,-3.7,-0.5
COc1cc(NS(=O)(=O)c2ccc(NC(=S)NC(=O)COc3ccccc3OC)cc2)nc(OC)n1,-0.8,-7.5,13.7*,6.2,-3.5,-2.9,-7.4
COc1ccc(-c2noc3c2-c2nc(C(C)C)sc2CC3)cc1,-5.5,-3.6,10.5*,2.4,1.2,-6.5,-3.9
Cc1ccc(S(=O)(=O)N/N=C/c2c(F)cccc2Cl)cc1,-16.4,-14.7,11.0*,-0.4,2.2,-8.1,-7.6
Cc1ccc(C(NC(N)=O)c2ccccc2)cc1 (stereo unspecified),2.9,-1.5,12.2*,3.2,4.4,-7.9,-5.8
CCOC(=O)Cc1csc(NC(=O)COc2ccccc2)n1,1.4,-0.3,11.4*,2.5,6.4,-4.3,-0.3
CCCn1c(C)cc(/C=C(\C#N)C(=O)OCC(=O)N(CC)c2c(N)n(Cc3ccccc3)c(=O)[nH]c2=O)c1C,.,.,-21.3,-7.2,-34.2,.,.
CC(C)C[C@H](NC(=O)c1nc[nH]c1C(=O)NCC(=O)OC(C)(C)C)C(=O)OCc1ccccc1,0.1,14.8,9.9*,-6.7,-3.6,0.6,-5.1
O=C(CSc1nnnn1-c1ccc(Cl)c(C(=O)O)c1)NC(c1ccccc1)c1ccccc1,3.5,-5.8,-1.1,-6.3,-8.2,.,.
SMILES,procasp7 counter,proCasp3 act,PLC-gamma1 inh,sPLA2-III inh,PLCb3 inh,PLCgamma1 ctr,PLCbeta3 conf
Cc1cc(C)cc(N(CCC#N)C(=O)CSc2nc3ccccc3c(=O)[nH]2)c1,1.0,0.6,9.8*,3.6,-2.9,-2.8,-0.5
CC(C)(C)c1nnc(NC(=S)Nc2ccccc2)s1,0.5,-6.1,-1.9,10.7,-1.0,.,.
O=c1[nH]c(N/N=C/c2cc3c(cc2[N+](=O)[O-])OCO3)nc2ccccc12,3.2,-5.5,-4.5,3.4,-15.5,.,.
O=C(Cc1n[nH]c(=O)c2ccccc12)Nc1cccc(S(=O)(=O)N2CCCCCC2)c1,-3.0,2.5,-0.5,-10.6,-4.4,.,.
CN(C)CCCNC(=O)c1cc(C(=O)c2c(Cl)cccc2Cl)c[nH]1,-8.1,0.2,3.3,3.0,-2.5,.,.
Cn1nc(-c2ccccn2)nc2c(=O)n(C)c(=O)nc1-2,-14.6,-10.9,50.9*,4.4,-8.6,32.5*,-12.0
CCOc1ccccc1NC(=S)N(CCCN1CCOCC1)Cc1cn(C)c2ccccc12,2.1,-5.5,13.5*,19.1,-4.3,-2.4,2.3
N/C(=N\OC(=O)c1ccccc1Cl)c1ccncc1,1.9,0.2,10.4*,6.8,-2.0,-1.5,-2.9
O=C(NCCc1ccccc1F)C1CC(=O)N(c2cccc(C(F)(F)F)c2)C1 (stereo unspecified),.,.,-4.9,-3.2,-12.3,.,.
Fc1ccc(C2=Nc3cccc4cccc(c34)N2)cc1,6.8,-6.0,-2.7,8.7,-3.3,.,.
Cn1nccc1-c1coc2c(C(=O)NCc3ccccc3)cccc12,.,.,4.0,-4.4,0.0,.,.
O=C(NCC1CCN(Cc2ccc(F)cc2)CC1)C1CCCN(c2ncnc3c2nc2n3CCCCC2)C1 (stereo unspecified),0.0,4.0,-1.3,-7.8,-5.5,.,.
Cc1ccc(CN2CCC[C@]3(N[C@H](c4ccccc4)[C@@H]4C(=O)N(C)C(=O)[C@@H]43)C2=O)cc1,.,.,12.2*,3.6,8.3,-1.5,-0.7
CCOc1ccc(CCNC(=O)CS(=O)Cc2nc(-c3ccccc3Cl)oc2C)cc1OCC (stereo unspecified),1.6,0.4,1.9,-2.2,-4.9,.,.
Cc1ccc(C(C)C)c(OCC(O)CN2CC(C)OC(C)C2)c1 (stereo unspecified),2.3,-1.7,14.8*,-6.4,-0.8,0.2,-2.9
NS(=O)(=O)c1cccc(NC(=O)CCC(=O)c2cccs2)c1,-0.9,4.1,4.9,2.3,0.4,.,.
O=C(CCN1C(=O)/C(=C/c2ccco2)SC1=S)Nc1ccc(O)cc1C(=O)O,.,.,7.2,-16.2,-49.2,.,.
